# Most compounds without a hit are left out; they make up all but 2.6% or so of the library.
# MITF act – activators of MITF-driven TRPM1 promoter activity in SK-MEL-5 cells; SK-MEL-5 TRPM1-promoter luciferase, 24 h; % of positive control, neutral wells = 0; activation, % at 12.5 µM; 300,000 tested, 0.75% active; AID 588334;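 active = mean activation of at least 80% with every replicate also reaching 80%; inconclusive = mean reaches 80% but some replicate falls short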;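 also: 0% = neutral control wells and 100% = parthenolide positive control wells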
# Xi reactivation – activators of X-chromosome reactivation in mouse fibroblasts. XiGFP mouse fibroblasts, % GFP-positive cells imaging, 3 d; cells co-treated with 5-aza-dC sensitizer; scaled so ellipticine positive control = 100%. activation, % at 7.58 µM. 360,000 tested, 0.055% active. AID 743238;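 active = mean normalized replicate activation at least 10% and every replicate at or above 10%; inconclusive = only one of the two criteria met; inactive = mean below 10% and not all replicates reach 10%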;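 also: 0% = median of on-plate neutral control wells and 100% = ellipticine 6 µM median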
#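 Material: SV40-immortalized XiGFP fibroblast cells, line 68-5-11 | Buffer or medium: DMEM containing 5-aza-dC | Dosing: One concentration, pinned | Times: 3 d treatment, 15 min room-temperature fixation | Controls: Ellipticine 6 µM positive control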
# Vif imaging – inhibitors of HIV Vif | HEK293T cells, Vif self-association by quenched fluorescence, imaging, 24 h | inhibition, % at 7.49 µM | 340,000 tested, 0.35% active | AID 602346; in the data active = inhibition above about 50%, passing the limit was not always enough; inconclusive = no clear call, values can overlap the other calls; inactive = below about 31%
# esBAF inh – SWI/SNF esBAF complex inhibition; 350,000 tested, 2% active; reporter increase, % at 12.5 µM; AID 602393; mouse ES cells, Bmi1-luciferase knock-in reporter, 24 h; 100% = twice the neutral-well signal; in the data active = activation above about 40%; inconclusive = no clear call, values can overlap the other calls;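 also: 0% = median of the plate's neutral control wells and 100% = double that signal; a rise in the Bmi1 reporter signal indicates esBAF inhibition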
# Wnt act – activators of Wnt/beta-catenin signaling. Wnt/beta-catenin reporter cell assay, activator, plate reader. activation, % at 9.35 µM. 300,000 tested, 1.2% active. AID 743398; in the data active = activation above about 30%, passing the limit was not always enough; inconclusive = no clear call, values can overlap the other calls;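 also: 0% = neutral control wells and 100% = positive control wells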
# The depositor's hits bear a star; i = inactive; ? = inconclusive; · = no result shown.
SMILES,MITF act,Xi reactivation,Vif imaging,esBAF inh,Wnt act
O=C(Nc1ccc(N2CCCC2)cc1)c1cc2ccccc2o1,28,0,0,43*,2
O=C(Nc1ccc2c(c1)OCO2)Nc1ccc(F)cc1F,?,0,-6,30,20
Oc1ccc(-c2cn3ccccc3n2)cc1,80,0,2,3,38*
COc1ccc(-n2ncc3c(NCc4cccs4)ncnc32)cc1,?,·,-5,107*,27
Cc1cc(N/N=C/c2ccc3c(c2)OCO3)nc2ccccc12,98*,0,-8,·,-1
O=C(Nc1ccccc1Cl)c1ccc2nccnc2c1,103*,0,-1,16,14
CNC[C@H]1Oc2c(NS(=O)(=O)c3cccs3)cccc2C(=O)N([C@H](C)CO)C[C@H]1C,·,0,·,-2,·
O=C1NC(c2ccccc2)=N/C1=C/c1ccco1,51,0,2,·,?
O=C(c1cc(-c2ccc(Cl)cc2Cl)on1)N1CCCC1,3,0,-2,-49,-1
Cc1cccnc1NC(=O)Nc1cccc(F)c1,·,0,-3,48*,3
CO[C@H]1CN(C)C(=O)c2cc(NC(=O)C3CCC3)ccc2OC[C@@H](C)N(C(=O)CN(C)C)C[C@H]1C,·,0,·,3,·
O=C(NN=Cc1ccccc1Cl)c1ccccc1,·,0,-1,·,63*
O=C(NCC(=O)N1CCN(S(=O)(=O)c2cccs2)CC1)c1ccc(Cl)cc1,-3,0,58*,1,-1
CCC(=O)Nc1ccc(NC(=O)c2ccccc2Cl)nc1,18,·,-3,-13,·
Cc1ccc(NC(=O)CNCc2cccs2)cc1Br,16,0,0,?,0
O=C(OCC(=O)C12CC3CC(CC(C3)C1)C2)c1ccc(O)cc1O,49,0,-12,51*,8
COc1ccccc1/C=C/C=N/n1c(-c2cc(C)[nH]n2)n[nH]c1=S,12,0,-4,0,1
COc1ccc(C(=O)c2oc3ccccc3c2N)cc1,50,·,10,29,·
O=C(/C=C/c1ccc2c(c1)OCCCO2)c1ccc2ccccc2c1O,51,0,2,45*,6
CCc1ccc(NC(=S)Nc2cccc3cnccc23)cc1,7,0,0,62*,34*
CCOC(=O)c1c(C)[nH]c(/C(C)=N/NC(=O)c2cccnc2)c1C,·,0,·,16,-5
Cc1noc(C)c1NC(=O)Nc1ccc2c(c1)CC(=O)N([C@H](C)CO)C[C@@H](C)[C@H](CN(C)C(=O)NC1CCCCC1)O2,·,0,·,-2,·
C[C@H]1CC(=O)N[C@H](c2ccccc2)C/C=C\C[C@H](c2ccc3c(c2)OCO3)NC1=O,·,0,·,·,·
O=C(Nc1cccnc1)c1ccc(COc2ccccc2Br)o1,10,·,·,4,·
c1ccc(-c2cn3ccccc3n2)cc1,59,0,21,0,16
SMILES,MITF act,Xi reactivation,Vif imaging,esBAF inh,Wnt act
Cc1ccccc1-c1ccc2c(c1)O[C@@H](CN(C)C(=O)C1CC1)[C@@H](C)CN([C@@H](C)CO)S2(=O)=O,·,-1,·,0,·
c1ccc(-c2nc3ccccn3c2-c2ccccc2)cc1,-4,0,-7,·,43*
Cc1cc(OCc2cc(C(=O)N(C)CCc3cnn(C)c3)no2)cc(C)c1Cl,57,0,-6,74*,0
Clc1ccc(-c2nnc(-c3ccccc3)o2)c(Cl)c1,·,·,16,-37,39*
C/C(CC(=O)Nc1ccc(N(C)C)cc1)=N\NC(=O)c1ccccc1O,-4,0,-10,?,2
O=C(Nc1nc2c(F)cccc2s1)c1ccco1,59,0,-11,31,43*
C[C@H]1CN([C@@H](C)CO)C(=O)c2cccc(NC(=O)Nc3cccc4ccccc34)c2O[C@H]1CN(C)C,·,-1,·,·,·
COc1ccc(NC(=O)c2ccco2)cn1,26,0,23,-8,1
CNC[C@H]1Oc2ccc(NS(=O)(=O)c3ccc(C)cc3)cc2CC(=O)N([C@@H](C)CO)C[C@H]1C,·,0,·,-4,·
CO[C@H]1CN(C)C(=O)c2ccc(NS(=O)(=O)c3ccc(C)cc3)cc2OC[C@@H](C)NC[C@H]1C,·,0,·,-1,·
O=C(Cc1cccs1)N/N=C/C(Br)=C/c1ccccc1,107*,·,-7,51*,·
COc1ccc(Nc2nc3ccccc3n3nnnc23)cc1,0,·,-7,5,·
O=C(Nc1ccccc1F)N1[C@H](CO)[C@@H]2c3ccccc3NC[C@@H]21,·,0,·,63*,·
O=C(CCN1C(=O)S/C(=C\C=C\c2ccccc2)C1=O)Nc1ccc(O)cc1,35,0,3,93*,21
COc1ccc(NC(=O)CNC(=O)Cc2ccccc2)cc1,-5,0,20,0,0
O=C(c1cccs1)N1CCCC1,-3,·,0,-12,-1
C[C@H](CO)N1C[C@H](C)[C@H](CN(C)C(=O)Nc2cc(F)ccc2F)Oc2ncc(C#CCN(C)C)cc2C1=O,·,-1,·,-4,·
CN(C)c1ccc(NC(=O)c2ccc(N3CCOCC3)nc2)cc1,32,1,5,51*,9
Cc1ccc2nc(-c3cccc(S(=O)(=O)N(C)C)c3)cn2c1,?,·,-10,83*,·
O=C(Cc1ccccc1)N1CC(=O)N2[C@H](C1)[C@@H](c1ccc(-c3cccc(F)c3)cc1)[C@@H]2CO,·,0,·,·,·
C/C(=C\C(=O)c1ccc(C)cc1)Nc1cccc(O)c1,66,·,-13,72*,·
COc1ccc(C2NC(=S)NC3=C2CCCC3=C2SCCS2)cc1 (centres undefined),-84,1,56*,-23,?
COc1ccccc1NC(=O)Nc1nc(CC(=O)Nc2ccc(N(C)C)cc2)cs1,15,0,16,51*,5
COc1ccc(Cn2c(-c3ccc(Br)cc3)c[n+]3ccccc23)cc1,-14,0,-3,-16,58*
Cc1cc(C)c(C#N)c(SCc2nnc(-c3ccccc3[N+](=O)[O-])o2)n1,15,0,-5,23,75*
O=C(CSc1ccccc1)NCCc1ccccc1,44,0,-3,52*,6
CCCCCn1nc(C)c(/C=N/NC(=O)c2ccoc2C)c1C,51,·,2,62*,·
CN(C(=O)/C=C/c1ccccc1)C1CCCCC1,·,0,-2,·,48*
COCc1cc(C)nc(SCC(=O)Nc2ccc(C)c(C)c2)c1C#N,36,·,-14,43*,-1
